Test results reported in ChEMBL document CHEMBL2321726, “Identification of selective inhibitors for human neuraminidase isoenzymes using C4,C7-modified 2-deoxy-2,3-didehydro-N-acetylneuraminic acid (DANA) analogues” (J Med Chem, 2013).

What was measured:
Sialidase-1 = Sialidase-1 (Homo sapiens, UniProt Q99519); test: Inhibition of human neuraminidase 1 using 4MU-NANA as substrate after 30 mins by fluorescence assay
Summary of the method: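 NEU1 purified per earlier protocol as complex with β-galactosidase and cathepsin A. 0.1 M sodium acetate, pH 4.5. Inhibitor in 3-fold serial dilutions from 1 mM final, preincubated with enzyme 15 min at 37 °C. 4MU-NANA (50 μM final) added, 30 min at 37 °C. Four replicates; IC50 by nonlinear regression.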

Sialidase-3 [1] = biological target: T1, Sialidase-3 (Homo sapiens, UniProt Q9UQ49); test: Inhibition of human neuraminidase 3 expressed in Escherichia coli using 4MU-NANA as substrate after 30 mins by fluorescence assay
T1 sequence (Q9UQ49 whole entry): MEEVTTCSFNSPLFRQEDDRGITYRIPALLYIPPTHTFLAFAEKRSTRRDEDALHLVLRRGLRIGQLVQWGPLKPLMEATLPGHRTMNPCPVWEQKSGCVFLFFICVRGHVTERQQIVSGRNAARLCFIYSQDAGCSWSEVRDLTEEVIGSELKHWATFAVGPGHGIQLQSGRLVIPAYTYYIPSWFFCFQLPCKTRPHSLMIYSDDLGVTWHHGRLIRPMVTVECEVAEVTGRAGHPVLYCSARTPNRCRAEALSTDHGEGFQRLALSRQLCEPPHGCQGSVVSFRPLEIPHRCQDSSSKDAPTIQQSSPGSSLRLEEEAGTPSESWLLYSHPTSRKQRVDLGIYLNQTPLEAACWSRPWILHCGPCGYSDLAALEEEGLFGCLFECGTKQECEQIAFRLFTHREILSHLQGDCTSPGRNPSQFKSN
Summary of the method: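 Enzyme made in E. coli as N-terminal MBP fusion. 0.1 M sodium acetate pH 4.5. 3-fold serial inhibitor dilutions from 1 mM final, 15 min preincubation with enzyme at 37 °C, then 4MU-NANA 50 μM final for 30 min at 37 °C. Glycinate pH 10.7 stop, fluorescence 365/445 nm. Quadruplicate points; IC50 by nonlinear regression.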

Sialidase-4 = biological target: T2, Sialidase-4 (Homo sapiens, UniProt Q8WWR8); test: Inhibition of human neuraminidase 4 using 4MU-NANA as substrate after 30 mins by fluorescence assay
T2 sequence (Q8WWR8 whole entry): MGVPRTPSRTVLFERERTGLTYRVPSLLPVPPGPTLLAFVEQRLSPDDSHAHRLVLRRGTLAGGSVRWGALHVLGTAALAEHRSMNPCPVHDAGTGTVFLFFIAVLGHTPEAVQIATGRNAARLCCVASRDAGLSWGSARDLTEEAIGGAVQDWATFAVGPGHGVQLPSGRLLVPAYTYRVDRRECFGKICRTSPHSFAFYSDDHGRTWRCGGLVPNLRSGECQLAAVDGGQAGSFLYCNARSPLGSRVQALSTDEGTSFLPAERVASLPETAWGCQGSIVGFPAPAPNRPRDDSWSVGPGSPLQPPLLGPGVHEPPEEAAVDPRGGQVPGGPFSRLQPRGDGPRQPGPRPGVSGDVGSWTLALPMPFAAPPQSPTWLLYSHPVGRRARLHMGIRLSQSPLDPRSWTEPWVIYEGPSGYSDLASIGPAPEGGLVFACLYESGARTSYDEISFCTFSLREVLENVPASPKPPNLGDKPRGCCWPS
Summary of the method: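 GST-fusion enzyme, assayed in 0.1 M sodium acetate pH 4.5. Inhibitor diluted 3-fold serially from 1 mM final, incubated 15 min at 37 °C with enzyme, then 4MU-NANA (50 μM final) 30 min at 37 °C. Four replicates; IC50 from nonlinear regression.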

Neuraminidase = Neuraminidase (Vibrio cholerae, UniProt Q5IB64); test: Inhibition of Vibrio cholerae neuraminidase
Sialidase-3 [2] = biological target: T1, Sialidase-3; test: Inhibition of human neuraminidase 3 expressed in Escherichia coli using 4MU-NANA as substrate measured for every 30 seconds for 60 mins by fluorescence assay
Summary of the method: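 Product formation at 37 °C read every 30 s for 60 min (ex 365/em 445 nm). Initial linear rates; Lineweaver–Burk slopes plotted against inhibitor concentration and fitted for Ki.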

Molecule CC(=O)N[C@H]1[C@H](CNc2ccccc2)OC(C(=O)O)=C[C@@H]1N has an IC50 (Sialidase-1) greater than 1000 µM, an IC50 (Sialidase-3 [1]) of 540 µM and an IC50 (Sialidase-4) greater than 1000 µM. It also gave an IC50 (Neuraminidase) greater than 1000 µM.
Molecule CC(=O)N[C@H]1[C@H](CNc2ccccc2)OC(C(=O)O)=C[C@@H]1O has an IC50 (Sialidase-1) greater than 1000 µM, an IC50 (Sialidase-3 [1]) of 370 µM and an IC50 (Sialidase-4) greater than 1000 µM. For the same molecule, the IC50 (Neuraminidase) was greater than 1000 µM.
Molecule CC(=O)N[C@H]1[C@H](CNCc2ccccc2)OC(C(=O)O)=C[C@@H]1O has an IC50 (Sialidase-1) greater than 1000 µM, an IC50 (Sialidase-3 [1]) greater than 1000 µM and an IC50 (Sialidase-4) greater than 1000 µM. For the same molecule, the IC50 (Neuraminidase) was 470 µM.
For CC(=O)N[C@H]1[C@H](CNNCc2ccc(-c3ccccc3)cc2)OC(C(=O)O)=C[C@@H]1O, the IC50 (Sialidase-1) was greater than 1000 µM, the IC50 (Sialidase-3 [1]) was 70 µM and the IC50 (Sialidase-4) was 200 µM. It also gave an IC50 (Neuraminidase) greater than 1000 µM.
CC(=O)N[C@H]1[C@H]([C@H](O)[C@H](O)CO)OC(C(=O)O)=C[C@@H]1N=[N+]=[N-] showed an IC50 (Sialidase-1) of 360 µM, an IC50 (Sialidase-3 [1]) of 54 µM and an IC50 (Sialidase-4) of 1000 µM. For the same molecule, the IC50 (Neuraminidase) was 540 µM.
For CC(=O)N[C@@H]1[C@@H](N=[N+]=[N-])C=C(C(=O)O)O[C@H]1CNc1ccccc1, the IC50 (Sialidase-1) was greater than 1000 µM, the IC50 (Sialidase-3 [1]) was 440 µM and the IC50 (Sialidase-4) was 300 µM. For the same molecule, the IC50 (Neuraminidase) was greater than 1000 µM.
CC(=O)N[C@@H]1[C@@H](N=[N+]=[N-])C=C(C(=O)O)O[C@H]1CNc1ccc(-c2ccccc2)cc1 was tested, and the IC50 (Sialidase-1) was greater than 1000 µM, the IC50 (Sialidase-3 [1]) was 50 µM and the IC50 (Sialidase-4) was 210 µM. It also gave an IC50 (Neuraminidase) greater than 1000 µM.
In the case of CC(=O)N[C@@H]1[C@@H](N=[N+]=[N-])C=C(C(=O)O)O[C@H]1CNOCc1ccccc1, the IC50 (Sialidase-1) is reported as greater than 1000 µM, the IC50 (Sialidase-3 [1]) is reported as 24 µM and the IC50 (Sialidase-4) is reported as greater than 1000 µM. For the same molecule, the Ki (Sialidase-3 [2]) was 8 µM and the IC50 (Neuraminidase) was 550 µM.
With CC(=O)N[C@@H]1[C@@H](N=[N+]=[N-])C=C(C(=O)O)O[C@H]1CN(Cc1ccccc1)OCc1ccccc1 the IC50 (Sialidase-1) was greater than 1000 µM, the IC50 (Sialidase-3 [1]) was 24 µM and the IC50 (Sialidase-4) was 350 µM. It also gave an IC50 (Neuraminidase) greater than 1000 µM.
Molecule CC(=O)N[C@@H]1[C@@H](N=[N+]=[N-])C=C(C(=O)O)O[C@H]1CNNc1ccccc1 has an IC50 (Sialidase-1) greater than 1000 µM, an IC50 (Sialidase-3 [1]) of 20 µM and an IC50 (Sialidase-4) greater than 1000 µM. It also gave a Ki (Sialidase-3 [2]) of 11 µM and an IC50 (Neuraminidase) greater than 1000 µM.
CC(=O)N[C@H]1[C@H]([C@H](O)[C@H](O)CO)OC(C(=O)O)=C[C@@H]1N was tested, and the IC50 (Sialidase-1) was greater than 1000 µM, the IC50 (Sialidase-3 [1]) was 180 µM and the IC50 (Sialidase-4) was 720 µM. The IC50 (Neuraminidase) was greater than 1000 µM.
CC(=O)N[C@H]1[C@H]([C@H](O)[C@H](O)CO)OC(C(=O)O)=C[C@@H]1O [NEU5AC2EN] was tested, and the IC50 (Sialidase-3 [1]) was 6.3 µM, the Ki (Sialidase-3 [2]) was 2.2 µM and the IC50 (Neuraminidase) was 170 µM.
